Activity calls are given as the source filed them. The rule behind the calls is not given here.
Experiments:
[1] = target: Metabotropic glutamate receptor 1 (Homo sapiens, UniProt Q13255); assay: Allosteric antagonist activity at human recombinant mGluR1 expressed in AV12 cells assessed as intracellular calcium concentration using Fluo-3 dye by FLIPR assay; format: functional, cell-based
In short: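 Intracellular calcium read with Fluo-3 on a 96-channel FLIPR; peak fluorescence to glutamate at its EC90 with and without compound. Inhibition expressed as percent of assay window (EC90 glutamate response minus buffer); IC50 from 4-parameter logistic fit.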

[2] = target: Metabotropic glutamate receptor 5 (Homo sapiens, UniProt P41594); assay: Antagonist activity at human mGluR5; format: functional
[3] = target: Metabotropic glutamate receptor 8 (Homo sapiens) (UniProt O00222); assay: Antagonist activity at mGluR8; format: functional
Rattus norvegicus [4] = assay: Analgesic activity in po dosed fasted Harlan Sprague-Dawley rat assessed as inhibition of formalin-induced paw-licking behaviour in late phase administered 1 hr before formalin challenge measured after 11 to 40 mins; format: functional
In short: (§1)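 Fasted male Sprague Dawley rats dosed orally (1, 3, 10, 30, 60 mg/kg, n = 8 per group) 1 h before intraplantar injection of 50 µl 5% formalin into right hindpaw. Paw-licking events counted 0–5 min (early) and 11–40 min (late); compared with vehicle, p<0.05.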

Rattus norvegicus [5] = assay: Analgesic activity in fasted Harlan Sprague-Dawley rat assessed as inhibition of formalin-induced paw-licking behaviour in late phase at 3 to 60 mg/kg, po administered 1 hr before formalin challenge measured after 11 to 40 mins; format: functional, organism-based; in short: as §1
[6] = target: Metabotropic glutamate receptor 4 (Homo sapiens) (UniProt Q14833); assay: Antagonist activity at mGluR4; format: functional
[7] = target: Metabotropic glutamate receptor 7 (Homo sapiens) (UniProt Q14831); assay: Antagonist activity at mGluR7; format: functional
[8] = target: Metabotropic glutamate receptor 3 (Homo sapiens) (UniProt Q14832); assay: Antagonist activity at mGluR3; format: functional
Rattus norvegicus [9] = assay: Ex vivo receptor occupancy of mGluR1 in po dosed fasted Sprague-Dawley rat assessed as ratio of drug level in cerebellum to frontal cortex after 20 mins; format: functional
In short: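 Fasted Sprague Dawley rats dosed orally (0.3–60 mg/kg; vehicle 1% methyl cellulose), then 1 h later given a 30 µg/kg IV bolus of a competing mGluR1 antagonist tracer. Killed 20 min later; cerebellum and frontal cortex levels measured by mass spectrometry. Occupancy by ratio method (cerebellum normalized to cortex), n = 4 per dose (n = 3 at 10 mg/kg).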

[10] = Cmax in Sprague-Dawley rat at 10 mg/kg, po; format: ADME, organism-based; parameters: dose 10 mg/kg, route oral; conditions: in vivo
In short: (§2)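 Sprague Dawley rats dosed 3 mg/kg IV (solution in 25 mmol/L phosphate buffer pH 3 with 5% solutol HS15 and 5% pharmasolve) and 10 mg/kg orally (suspension in 1% methylcellulose A400 plus 0.1% antifoam); plasma levels measured over 24 h to derive PK parameters.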

[11] = Ratio of drug level in brain to plasma in Sprague-Dawley rat; format: ADME; conditions: read-out: BPR
In short: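 Rats dosed as in the plasma PK study; brain concentration profiles measured alongside plasma and the brain/plasma ratio taken.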

[12] = Clearance in Sprague-Dawley rat at 3 mg/kg, iv and at 10 mg/kg, po; format: ADME, organism-based; conditions: in vivo; in short: as §2
[13] = target: Metabotropic glutamate receptor 1 (Rattus norvegicus, UniProt P23385); assay: Antagonist activity at rat mGluR1; format: functional
[14] = Volume of distribution in Sprague-Dawley rat at 3 mg/kg, iv and at 10 mg/kg, po; format: ADME, organism-based; conditions: in vivo; in short: as §2
[15] = AUC (0 to 24 hrs) in Sprague-Dawley rat at 10 mg/kg, po; format: ADME, organism-based; parameters: time < 24 hr, dose 10 mg/kg, route oral; conditions: plasma; in short: as §2
Rattus norvegicus [16] = assay: Toxicity in fasted Sprague-Dawley rat assessed as deffects in motor impairment at 60 mg/kg, po measured up to 4 hrs by rotorod test; format: organism-based; parameters: dose 60 mg/kg, route oral; conditions: in vivo
In short: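 Fasted male Sprague Dawley rats given 60 mg/kg orally or vehicle (n = 8 per group); time on rotorod recorded at 1, 2, 3 and 4 h post-dose after training to 40 s baseline.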

[17] = Elimination half life in Sprague-Dawley rat at 10 mg/kg, po; format: ADME, organism-based; parameters: dose 10 mg/kg, route oral; conditions: in vivo, read-out: beta t1/2 (converted); in short: as §2
[18] = Tmax in Sprague-Dawley rat at 10 mg/kg, po; format: ADME, organism-based; parameters: dose 10 mg/kg, route oral; conditions: in vivo; in short: as §2
[19] = Oral bioavailability in Sprague-Dawley rat at 10 mg/kg; format: ADME, organism-based; conditions: in vivo; in short: as §2
[20] = Elimination half life in Sprague-Dawley rat at 3 mg/kg, iv; format: ADME, organism-based; parameters: dose 3 mg/kg, route intravenous; conditions: in vivo, read-out: beta t1/2 (converted); in short: as §2

Chain of Metabotropic glutamate receptor 5 (P41594 whole entry): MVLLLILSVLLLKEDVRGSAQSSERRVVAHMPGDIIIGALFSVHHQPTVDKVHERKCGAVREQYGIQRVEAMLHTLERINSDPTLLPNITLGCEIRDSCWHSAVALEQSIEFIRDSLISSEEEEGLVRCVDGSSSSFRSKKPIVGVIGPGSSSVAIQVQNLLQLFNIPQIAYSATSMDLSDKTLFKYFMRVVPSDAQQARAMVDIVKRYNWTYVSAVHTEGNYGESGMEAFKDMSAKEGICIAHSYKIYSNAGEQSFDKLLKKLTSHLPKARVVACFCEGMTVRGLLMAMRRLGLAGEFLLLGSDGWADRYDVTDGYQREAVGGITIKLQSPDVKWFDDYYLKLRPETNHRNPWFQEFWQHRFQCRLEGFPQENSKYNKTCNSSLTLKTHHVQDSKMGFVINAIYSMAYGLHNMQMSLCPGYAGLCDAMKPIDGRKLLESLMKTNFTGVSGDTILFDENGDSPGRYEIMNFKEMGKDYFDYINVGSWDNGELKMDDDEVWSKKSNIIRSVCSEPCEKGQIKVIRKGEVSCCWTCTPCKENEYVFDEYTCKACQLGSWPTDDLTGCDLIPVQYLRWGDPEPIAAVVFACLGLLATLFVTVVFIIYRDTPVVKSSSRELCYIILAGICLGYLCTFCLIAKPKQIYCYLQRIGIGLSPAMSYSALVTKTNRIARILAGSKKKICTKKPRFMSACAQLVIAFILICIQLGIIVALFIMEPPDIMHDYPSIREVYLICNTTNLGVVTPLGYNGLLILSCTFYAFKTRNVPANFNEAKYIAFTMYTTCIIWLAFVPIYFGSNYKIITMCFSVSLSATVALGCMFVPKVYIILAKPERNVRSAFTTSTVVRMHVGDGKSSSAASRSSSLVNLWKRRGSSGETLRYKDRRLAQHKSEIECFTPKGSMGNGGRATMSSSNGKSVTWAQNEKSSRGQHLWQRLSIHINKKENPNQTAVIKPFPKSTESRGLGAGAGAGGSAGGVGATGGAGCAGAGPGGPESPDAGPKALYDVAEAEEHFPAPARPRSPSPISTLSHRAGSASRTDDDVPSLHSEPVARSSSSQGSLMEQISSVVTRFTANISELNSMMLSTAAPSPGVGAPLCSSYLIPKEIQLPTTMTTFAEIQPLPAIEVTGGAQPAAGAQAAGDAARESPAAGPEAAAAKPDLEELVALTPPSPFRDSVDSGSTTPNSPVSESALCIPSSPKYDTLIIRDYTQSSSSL
Chain of Metabotropic glutamate receptor 1 (Homo sapiens, UniProt Q13255) (Q13255 whole entry): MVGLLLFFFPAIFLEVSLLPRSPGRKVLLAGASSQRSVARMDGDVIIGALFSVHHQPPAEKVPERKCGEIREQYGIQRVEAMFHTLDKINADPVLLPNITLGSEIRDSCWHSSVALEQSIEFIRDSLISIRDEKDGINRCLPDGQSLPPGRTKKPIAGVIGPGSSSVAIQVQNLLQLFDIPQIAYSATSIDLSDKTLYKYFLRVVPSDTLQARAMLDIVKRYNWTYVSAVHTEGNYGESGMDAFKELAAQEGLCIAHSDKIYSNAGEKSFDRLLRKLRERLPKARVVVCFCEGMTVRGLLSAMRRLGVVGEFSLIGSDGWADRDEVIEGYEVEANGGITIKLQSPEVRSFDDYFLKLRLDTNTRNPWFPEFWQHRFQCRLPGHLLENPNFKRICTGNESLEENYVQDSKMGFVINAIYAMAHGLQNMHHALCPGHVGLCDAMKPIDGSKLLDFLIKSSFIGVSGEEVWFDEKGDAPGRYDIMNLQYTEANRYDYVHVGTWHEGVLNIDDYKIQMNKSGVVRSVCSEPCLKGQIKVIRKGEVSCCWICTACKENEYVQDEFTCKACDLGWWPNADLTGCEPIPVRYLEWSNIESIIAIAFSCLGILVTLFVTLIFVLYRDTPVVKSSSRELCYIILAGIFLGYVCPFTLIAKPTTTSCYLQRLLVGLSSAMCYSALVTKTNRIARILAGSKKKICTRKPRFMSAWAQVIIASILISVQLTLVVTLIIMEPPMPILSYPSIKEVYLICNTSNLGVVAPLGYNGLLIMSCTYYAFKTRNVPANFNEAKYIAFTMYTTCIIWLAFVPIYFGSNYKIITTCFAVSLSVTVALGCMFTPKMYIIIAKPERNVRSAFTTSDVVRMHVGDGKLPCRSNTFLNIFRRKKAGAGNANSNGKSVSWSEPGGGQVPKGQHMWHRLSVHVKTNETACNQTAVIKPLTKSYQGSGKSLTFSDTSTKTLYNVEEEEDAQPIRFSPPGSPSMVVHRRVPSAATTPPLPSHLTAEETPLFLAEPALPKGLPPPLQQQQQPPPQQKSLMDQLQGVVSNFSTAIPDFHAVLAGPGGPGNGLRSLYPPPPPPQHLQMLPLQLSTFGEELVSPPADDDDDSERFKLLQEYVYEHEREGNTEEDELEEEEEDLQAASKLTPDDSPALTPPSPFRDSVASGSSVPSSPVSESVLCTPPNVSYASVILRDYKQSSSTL
Chain of Metabotropic glutamate receptor 7 (Homo sapiens) (Q14831 whole entry): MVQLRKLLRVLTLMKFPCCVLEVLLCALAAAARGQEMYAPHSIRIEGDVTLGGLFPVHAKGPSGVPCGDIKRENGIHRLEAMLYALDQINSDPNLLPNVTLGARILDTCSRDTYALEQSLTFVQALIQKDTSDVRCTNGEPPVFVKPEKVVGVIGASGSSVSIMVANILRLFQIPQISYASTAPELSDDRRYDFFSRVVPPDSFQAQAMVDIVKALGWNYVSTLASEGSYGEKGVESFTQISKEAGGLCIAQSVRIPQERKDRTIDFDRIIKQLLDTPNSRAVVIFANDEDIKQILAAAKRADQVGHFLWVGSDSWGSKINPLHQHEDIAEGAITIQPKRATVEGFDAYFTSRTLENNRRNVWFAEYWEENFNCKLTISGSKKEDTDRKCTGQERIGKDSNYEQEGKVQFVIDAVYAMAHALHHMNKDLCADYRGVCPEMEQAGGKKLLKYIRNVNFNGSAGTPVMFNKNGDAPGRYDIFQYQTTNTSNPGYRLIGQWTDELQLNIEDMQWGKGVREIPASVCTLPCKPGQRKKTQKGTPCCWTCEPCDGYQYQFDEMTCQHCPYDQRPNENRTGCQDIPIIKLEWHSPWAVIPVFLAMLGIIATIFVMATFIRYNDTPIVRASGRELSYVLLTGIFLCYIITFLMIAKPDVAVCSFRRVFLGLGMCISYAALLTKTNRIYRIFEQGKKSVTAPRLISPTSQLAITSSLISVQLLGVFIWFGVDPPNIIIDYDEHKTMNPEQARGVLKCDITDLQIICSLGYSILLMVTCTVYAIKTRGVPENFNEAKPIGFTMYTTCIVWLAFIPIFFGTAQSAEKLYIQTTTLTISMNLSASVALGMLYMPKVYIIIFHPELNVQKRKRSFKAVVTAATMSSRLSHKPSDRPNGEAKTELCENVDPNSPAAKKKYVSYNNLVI
Chain of Metabotropic glutamate receptor 4 (Homo sapiens) (Q14833 whole entry): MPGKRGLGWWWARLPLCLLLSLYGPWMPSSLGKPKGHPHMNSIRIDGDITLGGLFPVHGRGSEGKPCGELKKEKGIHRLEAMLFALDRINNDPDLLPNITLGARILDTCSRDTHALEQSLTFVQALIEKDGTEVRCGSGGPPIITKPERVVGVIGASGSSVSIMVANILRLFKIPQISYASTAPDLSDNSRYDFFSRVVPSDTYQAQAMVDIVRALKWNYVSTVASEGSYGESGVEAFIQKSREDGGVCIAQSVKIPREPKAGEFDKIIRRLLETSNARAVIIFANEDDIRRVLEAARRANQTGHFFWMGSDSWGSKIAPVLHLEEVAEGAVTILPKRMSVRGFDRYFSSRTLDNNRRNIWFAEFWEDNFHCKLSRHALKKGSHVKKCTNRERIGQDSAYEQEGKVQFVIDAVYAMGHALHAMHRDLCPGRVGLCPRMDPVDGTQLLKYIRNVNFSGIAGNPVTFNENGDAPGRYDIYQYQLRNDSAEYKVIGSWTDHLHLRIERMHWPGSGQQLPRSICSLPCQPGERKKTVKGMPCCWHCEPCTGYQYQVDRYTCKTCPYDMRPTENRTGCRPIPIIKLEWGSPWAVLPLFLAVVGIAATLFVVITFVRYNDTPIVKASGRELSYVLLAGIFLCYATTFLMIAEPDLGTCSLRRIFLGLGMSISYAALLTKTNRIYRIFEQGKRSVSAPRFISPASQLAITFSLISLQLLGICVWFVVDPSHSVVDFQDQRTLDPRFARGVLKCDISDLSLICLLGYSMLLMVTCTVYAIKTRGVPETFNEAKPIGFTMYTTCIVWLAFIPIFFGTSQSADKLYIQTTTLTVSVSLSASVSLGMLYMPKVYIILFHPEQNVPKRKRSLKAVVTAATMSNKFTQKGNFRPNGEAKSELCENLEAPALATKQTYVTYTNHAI
Chain of Metabotropic glutamate receptor 3 (Homo sapiens) (Q14832 23-879 limits assumed): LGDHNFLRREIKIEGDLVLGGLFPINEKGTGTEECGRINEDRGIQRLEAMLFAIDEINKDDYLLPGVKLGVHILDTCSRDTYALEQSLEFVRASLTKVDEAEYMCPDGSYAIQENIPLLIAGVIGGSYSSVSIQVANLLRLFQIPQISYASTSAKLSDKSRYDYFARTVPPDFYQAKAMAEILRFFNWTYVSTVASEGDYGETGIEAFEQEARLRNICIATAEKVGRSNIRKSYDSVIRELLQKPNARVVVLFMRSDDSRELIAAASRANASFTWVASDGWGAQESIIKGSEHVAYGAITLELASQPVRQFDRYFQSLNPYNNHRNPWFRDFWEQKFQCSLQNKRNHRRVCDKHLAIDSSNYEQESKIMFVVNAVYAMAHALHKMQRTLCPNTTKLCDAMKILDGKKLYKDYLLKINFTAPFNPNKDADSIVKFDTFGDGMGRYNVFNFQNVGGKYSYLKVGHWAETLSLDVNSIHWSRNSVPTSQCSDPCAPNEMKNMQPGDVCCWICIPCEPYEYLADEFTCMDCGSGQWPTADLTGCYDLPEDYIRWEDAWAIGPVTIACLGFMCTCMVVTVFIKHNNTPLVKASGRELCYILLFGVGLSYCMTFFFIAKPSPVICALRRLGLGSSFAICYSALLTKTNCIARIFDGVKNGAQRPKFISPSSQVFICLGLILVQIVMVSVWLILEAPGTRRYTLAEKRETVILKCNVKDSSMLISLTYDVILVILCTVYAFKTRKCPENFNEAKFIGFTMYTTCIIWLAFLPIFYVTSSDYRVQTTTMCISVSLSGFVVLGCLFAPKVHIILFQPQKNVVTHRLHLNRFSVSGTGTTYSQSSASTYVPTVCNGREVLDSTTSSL

CCOc1ccc(-c2nsc(NC(=O)[C@@H]3C[C@H]3C)c2C)cc1
IC50 [1]: 92 nM | IC50 [2]: 19 nM

COc1ccc(-c2nsc(NC(=O)[C@@H]3C[C@H]3C)c2C)cc1 [listing 1 of 2 here]
Activity [3]: inactive | Activity (Rattus norvegicus [4]): Dose-dependent effect | Activity (Rattus norvegicus [5]): Active | Activity [6]: inactive | Activity [7]: inactive | Activity [8]: inactive

Cc1c(-c2ccc(Cl)c(Cl)c2)nsc1NC(=O)[C@@H]1C[C@H]1C
IC50 [1]: 39 nM | IC50 [2]: 6650 nM

Cc1c(-c2ccc(O)cc2)nsc1NC(=O)[C@@H]1C[C@H]1C
IC50 [1]: 138 nM | IC50 [2]: > 12500 nM

Cc1c(-c2ccc(Cl)cc2)nsc1NC(=O)[C@@H]1C[C@H]1C
IC50 [1]: 9 nM | IC50 [2]: 1220 nM

Cc1c(-c2ccc(F)cc2)nsc1NC(=O)[C@@H]1C[C@H]1C
IC50 [1]: 100 nM | IC50 [2]: > 12500 nM

Cc1c(-c2ccccc2)nsc1NC(=O)[C@@H]1C[C@H]1C
IC50 [1]: 65 nM | IC50 [2]: > 12500 nM

COc1ccc(-c2nsc(NC(=O)[C@@H]3C[C@H]3C)c2C)cc1 (racemic)
IC50 [1]: 32 nM

COc1ccc(-c2nsc(NC(=O)[C@H]3C[C@@H]3C)c2C)cc1
IC50 [1]: 110 nM

Cc1c(-c2ccc(C(C)(F)F)cc2)nsc1NC(=O)[C@@H]1C[C@H]1C
IC50 [1]: 67 nM | IC50 [2]: > 12500 nM

COc1ccc(-c2nsc(NC(=O)[C@@H]3C[C@H]3C)c2C)cc1 [listing 2 of 2 here]
ED50 (Rattus norvegicus [9]): 3.7 mg/kg | Cmax [10]: 1050 ng/mL | Kp [11]: 0.2 | ED50 (Rattus norvegicus [4]): 7 mg/kg | clearance [12]: 35.9 mL/min/kg | IC50 [13]: 0.9 nM | Vd [14]: 1.27 L/kg | AUC(0-t) at 24 h [15]: 3240 ng·h/mL | IC50 [1]: 9 nM | IC50 [2]: 158 nM | Activity (Rattus norvegicus [16]): Non-toxic | half-life [17]: 74.4 min | Tmax [18]: 1 h | bioavailability [19]: 55.5% | half-life [20]: 24.6 min

Cc1c(-c2ccc(Br)cc2)nsc1NC(=O)[C@@H]1C[C@H]1C
IC50 [1]: 7 nM | IC50 [2]: 730 nM

COc1ccc(-c2nsc(NC(=O)[C@@H]3C[C@H]3C)c2C)cc1F
IC50 [1]: 7 nM | IC50 [2]: 159 nM
